pIC50: −log10 of the molar value. Several values for one entry are separate records, joined by “and”; a condition that tells them apart may be missing. Equal values may be shown once.

In test [1] the target is T1, Steroid hormone receptor ERR1 (Homo sapiens, UniProt P11474).
T1 sequence (P11474 whole entry): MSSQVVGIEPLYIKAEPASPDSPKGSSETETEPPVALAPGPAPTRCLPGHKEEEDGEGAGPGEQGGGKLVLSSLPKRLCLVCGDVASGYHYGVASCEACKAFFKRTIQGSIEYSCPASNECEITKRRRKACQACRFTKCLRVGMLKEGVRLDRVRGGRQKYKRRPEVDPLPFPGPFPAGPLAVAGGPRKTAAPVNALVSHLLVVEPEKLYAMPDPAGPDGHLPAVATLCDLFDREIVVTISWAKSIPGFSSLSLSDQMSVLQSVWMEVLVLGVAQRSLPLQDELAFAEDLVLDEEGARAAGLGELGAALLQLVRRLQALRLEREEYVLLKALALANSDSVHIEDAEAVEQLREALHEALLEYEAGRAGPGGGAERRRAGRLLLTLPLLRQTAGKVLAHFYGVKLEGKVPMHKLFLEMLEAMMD
Briefly: (§1) Inhibition of estrogen-related receptor alpha Gal4 activity.

The target in test [2] is T2, Steroid hormone receptor ERR1 (Homo sapiens) (UniProt P11474).
T2 sequence (whole entry): T1 sequence (P11474 whole entry)
In words: Percent inhibition of estrogen-related receptor alpha Gal4 activity at 10 uM. A digest of the protocol: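 Gal4-ERRα cell-based cotransfection assay with compound tested at a single concentration of 10 μM. Activity expressed as percent inhibition of ERRα-driven Gal4 signal.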

For test [3], the target named is T1, Steroid hormone receptor ERR1. In words: Inhibition of estrogen-related receptor alpha Gal4 activity; not active. Put shortly:
(§2)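 Cell-based cotransfection assay in Gal4-ERRα format. IC50 fitted by nonlinear regression to 10-dose titration curves and averaged over at least two experiments. Standard error of the mean typically under 30% per experiment. NA means not active under assay conditions.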

Test [4] has the same target. In words: Inhibition of estrogen-related receptor alpha in FP assay.
The target is the same in test [5]. Described as §1. A digest of the protocol:
as §2
This is another data set of the same source.

As to `CCc1nnc(NC(=O)/C(C#N)=C/c2ccc(OCc3ccc(C(F)(F)F)cc3C(F)(F)F)c(OC)c2)s1`, in test [1], the pIC50 was 6.40 and 6.21 and 6.27. Also, the inhibition in test [2] is 106% and 104% and 99%.
`CCc1nnc(NC(=O)/C(C#N)=C/c2ccc(OCc3ccccc3OC(F)(F)F)c(OC)c2)s1` gave a pIC50 in test [1] of 5.74. Moreover, the inhibition in test [2] worked out at 101%.
For `CCc1nnc(NC(=O)/C(C#N)=C/c2ccc(OCc3cc(C(F)(F)F)ccc3C(F)(F)F)c(OC)c2)s1`, in test [3], the IC50 entry was “Not Active”.
In turn, `COc1cc(/C=C(\C#N)C(=O)Nc2nnc(SC)s2)ccc1OCc1ccc(C(F)(F)F)cc1C(F)(F)F` showed a pIC50 in test [1] of 6.36. Also, the inhibition in test [2] was 105%.
Consider `CCc1nnc(NC(=O)/C(C#N)=C/c2ccc(OCc3ccc(F)cc3C(F)(F)F)c(OC)c2)s1`, for which the pIC50 in test [1] is 6.04 and 5.82. Further, the inhibition in test [2] was 109% and 90%.
For `COc1cc(/C=C(\C#N)C(=O)Nc2nnc(C(C)(C)C)s2)ccc1OCCOc1c(C)cccc1C`, in test [1], the pIC50 is 5.77. The inhibition in test [2] was 104%.
With `CCc1nnc(NC(=O)/C(C#N)=C/c2ccc(OCc3c(F)cccc3C(F)(F)F)c(OC)c2)s1`, the IC50 entry in test [3] is “Not Active”.
Take `CCc1nnc(NC(=O)/C(C#N)=C/c2ccc(OCCOc3c(C)cccc3C)c(OC)c2)s1`: the pIC50 in test [1] was 5.70. The inhibition in test [2] was 96%.
Consider `COc1cc(/C=C(\C#N)C(=O)Nc2nnc(-c3ccc(N(C)C)cc3)s2)ccc1OCCOc1c(C)cccc1C`, for which the pIC50 in test [1] is 5.70. For the same compound, in test [2], the inhibition was 74%.
Turning to `COc1cc(/C=C(\C#N)C(=O)Nc2nncs2)ccc1OCCOc1c(C)cccc1C`, in test [1], the pIC50 is 5.85. In test [2], the inhibition is 103%.
`CCc1nnc(NC(=O)/C(C#N)=C/c2ccc(OCCOc3c(C)cccc3C)c(OC)c2)o1` gave a pIC50 in test [1] of 5.48. Moreover, in test [2], the inhibition worked out at 88%.
Turning to `CCC1=NN2C/C(=C/c3ccc(OCCOc4c(C)cccc4C)c(OC)c3)C(=O)N=C2S1`, the pIC50 is 5.85 in test [4] and 5.64 in test [5].
Regarding `CCc1nnc(NC(=O)/C(C#N)=C/c2ccc(OCc3cc(F)ccc3C(F)(F)F)c(OC)c2)s1`, the pIC50 in test [1] was 6.10 and 5.77.
In test [1], `COc1cc(/C=C(\C#N)C(=O)Nc2nncs2)ccc1OCc1ccc(C(F)(F)F)cc1C(F)(F)F` showed a pIC50 of 6.12. In addition, in test [2], the inhibition was 99%.
In test [1], `COc1cc(/C=C(\C#N)C(=O)Nc2nnc(-c3ccccc3)s2)ccc1OCc1ccc(C(F)(F)F)cc1C(F)(F)F` had a pIC50 of 6.30. In addition, in test [2], the inhibition came to 105%.
`COc1cc(/C=C(\C#N)C(=O)Nc2nccs2)ccc1OCCOc1c(C)cccc1C`: in test [3], the IC50 entry is on record as “Not Active”.
Regarding `COc1cc(/C=C(\C#N)C(=O)Nc2nnc(C(F)(F)F)s2)ccc1OCCOc1c(C)cccc1C`, in test [1], the pIC50 was 5.82. The inhibition in test [2] turned out to be 112%.
For the compound `COc1cc(/C=C(\C#N)C(=O)Nc2nnc(C(F)(F)F)s2)ccc1OCc1ccc(C(F)(F)F)cc1C(F)(F)F`, in test [2], the inhibition turned out to be 109%.
Regarding `CCc1nnc(NC(=O)/C(C#N)=C/c2ccc(OCc3cccc4ccccc34)c(OC)c2)s1`, in test [1], the pIC50 was 5.74. In addition, in test [2], the inhibition came out at 90%.
`CCc1nnc(NC(=O)/C(C#N)=C/c2ccc(OCc3ccccc3Br)c(OC)c2)s1` gave a pIC50 in test [1] of 5.66. The inhibition in test [2] came to 57%.
`COc1cc(/C=C(\C#N)C(=O)Nc2nnc(C(C)(C)C)s2)ccc1OCc1ccc(C(F)(F)F)cc1C(F)(F)F` showed a pIC50 in test [1] of less than 5.00. Besides, the inhibition in test [2] stood at 43%.
The corresponding values for `COc1cc(/C=C(\C#N)C(=O)Nc2nnc(SC)s2)ccc1OCCOc1c(C)cccc1C` are 5.59 and 92%.

The values above are taken from ChEMBL document CHEMBL1137227, “Identification of a selective inverse agonist for the orphan nuclear receptor estrogen-related receptor alpha” (J Med Chem, 2004).
